Calls of active or inactive are those of the source. No cut-off for these calls is given here.
Assays:
[1] = target: T1, Ubiquitin carboxyl-terminal hydrolase 19 (Homo sapiens) (UniProt O94966); test: Inhibition of USP19 in HEK293T cell lysates assessed as enzyme recovery at 250 uM using HA-tagged vinyl-sulfone as substrate […] followed by 10-fold dilution and subsequent substrate addition measured up to 2 hrs by Western blot analysis; type: subcellular; details: Lysate
T1 sequence (whole entry): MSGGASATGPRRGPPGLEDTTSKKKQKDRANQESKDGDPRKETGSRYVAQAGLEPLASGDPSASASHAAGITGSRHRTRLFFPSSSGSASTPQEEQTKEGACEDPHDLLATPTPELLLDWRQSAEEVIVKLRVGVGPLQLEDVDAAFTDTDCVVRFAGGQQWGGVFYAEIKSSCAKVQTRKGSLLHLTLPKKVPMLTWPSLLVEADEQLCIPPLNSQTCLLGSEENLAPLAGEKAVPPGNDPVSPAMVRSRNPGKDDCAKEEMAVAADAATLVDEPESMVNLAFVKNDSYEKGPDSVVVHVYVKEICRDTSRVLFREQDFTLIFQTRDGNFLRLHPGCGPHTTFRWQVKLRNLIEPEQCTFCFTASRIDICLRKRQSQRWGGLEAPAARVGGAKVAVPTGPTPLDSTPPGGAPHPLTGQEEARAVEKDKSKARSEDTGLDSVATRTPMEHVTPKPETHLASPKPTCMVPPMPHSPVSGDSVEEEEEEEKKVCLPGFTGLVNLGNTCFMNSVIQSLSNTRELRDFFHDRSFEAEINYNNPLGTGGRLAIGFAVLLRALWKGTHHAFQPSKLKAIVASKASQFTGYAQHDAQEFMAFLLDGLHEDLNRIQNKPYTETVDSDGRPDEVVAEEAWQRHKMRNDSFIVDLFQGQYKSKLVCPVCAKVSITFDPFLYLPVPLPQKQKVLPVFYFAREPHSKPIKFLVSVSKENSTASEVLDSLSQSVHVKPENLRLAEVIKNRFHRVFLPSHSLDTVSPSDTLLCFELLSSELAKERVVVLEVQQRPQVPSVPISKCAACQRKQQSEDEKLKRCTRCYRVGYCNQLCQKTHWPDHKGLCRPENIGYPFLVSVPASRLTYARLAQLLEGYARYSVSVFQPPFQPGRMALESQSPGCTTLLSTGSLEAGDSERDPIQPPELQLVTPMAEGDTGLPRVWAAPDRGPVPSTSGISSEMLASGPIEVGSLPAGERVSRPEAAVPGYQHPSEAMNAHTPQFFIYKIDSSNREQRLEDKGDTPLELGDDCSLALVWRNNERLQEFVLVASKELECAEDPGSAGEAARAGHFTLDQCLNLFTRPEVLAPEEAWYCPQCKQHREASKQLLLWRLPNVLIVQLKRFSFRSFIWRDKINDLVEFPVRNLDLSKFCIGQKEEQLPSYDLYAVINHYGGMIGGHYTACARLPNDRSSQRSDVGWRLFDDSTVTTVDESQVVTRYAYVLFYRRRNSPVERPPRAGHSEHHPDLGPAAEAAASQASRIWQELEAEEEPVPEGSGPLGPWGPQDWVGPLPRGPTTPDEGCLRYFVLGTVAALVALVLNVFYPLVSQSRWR

[2] = target: Ubiquitin carboxyl-terminal hydrolase 28 (Homo sapiens) (UniProt Q96RU2); test: Inhibition of USP28 in HEK293T cell lysates at 25 uM using HA-tagged vinyl-sulfone as substrate preincubated for 19 to 60 mins followed by substrate addition and measured after 19 to 25 mins by Western blot analysis; type: subcellular; details: Lysate
Sequence of Ubiquitin carboxyl-terminal hydrolase 28 (Homo sapiens) (Q96RU2 whole entry): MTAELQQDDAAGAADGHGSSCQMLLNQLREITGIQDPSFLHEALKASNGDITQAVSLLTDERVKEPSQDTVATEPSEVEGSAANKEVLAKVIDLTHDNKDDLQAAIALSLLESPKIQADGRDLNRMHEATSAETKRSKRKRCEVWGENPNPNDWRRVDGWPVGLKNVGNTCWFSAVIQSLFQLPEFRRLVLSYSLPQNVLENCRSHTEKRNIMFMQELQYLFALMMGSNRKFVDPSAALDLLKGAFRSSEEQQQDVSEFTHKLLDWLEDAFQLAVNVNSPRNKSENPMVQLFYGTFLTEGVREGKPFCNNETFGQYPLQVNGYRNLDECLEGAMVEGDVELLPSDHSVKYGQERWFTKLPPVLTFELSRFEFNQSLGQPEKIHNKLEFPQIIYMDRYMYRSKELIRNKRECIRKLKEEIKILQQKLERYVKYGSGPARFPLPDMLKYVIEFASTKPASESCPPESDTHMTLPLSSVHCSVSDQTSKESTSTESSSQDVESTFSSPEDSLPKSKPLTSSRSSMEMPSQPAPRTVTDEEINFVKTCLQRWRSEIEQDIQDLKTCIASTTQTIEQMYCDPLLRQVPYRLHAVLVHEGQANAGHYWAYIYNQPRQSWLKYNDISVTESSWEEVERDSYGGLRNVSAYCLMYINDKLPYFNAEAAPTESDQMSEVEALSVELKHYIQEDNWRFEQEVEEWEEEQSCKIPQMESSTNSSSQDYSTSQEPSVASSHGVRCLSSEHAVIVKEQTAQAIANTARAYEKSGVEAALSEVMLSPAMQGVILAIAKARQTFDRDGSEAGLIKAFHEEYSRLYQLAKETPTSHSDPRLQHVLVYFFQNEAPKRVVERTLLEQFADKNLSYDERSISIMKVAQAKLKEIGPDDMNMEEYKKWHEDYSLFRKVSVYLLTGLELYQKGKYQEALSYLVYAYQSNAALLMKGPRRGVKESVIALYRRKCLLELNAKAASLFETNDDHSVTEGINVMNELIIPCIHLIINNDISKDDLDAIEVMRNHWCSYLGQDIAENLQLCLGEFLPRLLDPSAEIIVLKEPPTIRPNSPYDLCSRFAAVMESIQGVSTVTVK

[3] = target: Ubiquitin carboxyl-terminal hydrolase 7 (Homo sapiens) (UniProt Q93009); test: Inhibition of USP7 in human MCF7 cells assessed as increase in p21 expression at 25 uM after 4 hrs by Western blot analysis; type: cell-based
Sequence of Ubiquitin carboxyl-terminal hydrolase 7 (Homo sapiens) (Q93009 whole entry, looked up): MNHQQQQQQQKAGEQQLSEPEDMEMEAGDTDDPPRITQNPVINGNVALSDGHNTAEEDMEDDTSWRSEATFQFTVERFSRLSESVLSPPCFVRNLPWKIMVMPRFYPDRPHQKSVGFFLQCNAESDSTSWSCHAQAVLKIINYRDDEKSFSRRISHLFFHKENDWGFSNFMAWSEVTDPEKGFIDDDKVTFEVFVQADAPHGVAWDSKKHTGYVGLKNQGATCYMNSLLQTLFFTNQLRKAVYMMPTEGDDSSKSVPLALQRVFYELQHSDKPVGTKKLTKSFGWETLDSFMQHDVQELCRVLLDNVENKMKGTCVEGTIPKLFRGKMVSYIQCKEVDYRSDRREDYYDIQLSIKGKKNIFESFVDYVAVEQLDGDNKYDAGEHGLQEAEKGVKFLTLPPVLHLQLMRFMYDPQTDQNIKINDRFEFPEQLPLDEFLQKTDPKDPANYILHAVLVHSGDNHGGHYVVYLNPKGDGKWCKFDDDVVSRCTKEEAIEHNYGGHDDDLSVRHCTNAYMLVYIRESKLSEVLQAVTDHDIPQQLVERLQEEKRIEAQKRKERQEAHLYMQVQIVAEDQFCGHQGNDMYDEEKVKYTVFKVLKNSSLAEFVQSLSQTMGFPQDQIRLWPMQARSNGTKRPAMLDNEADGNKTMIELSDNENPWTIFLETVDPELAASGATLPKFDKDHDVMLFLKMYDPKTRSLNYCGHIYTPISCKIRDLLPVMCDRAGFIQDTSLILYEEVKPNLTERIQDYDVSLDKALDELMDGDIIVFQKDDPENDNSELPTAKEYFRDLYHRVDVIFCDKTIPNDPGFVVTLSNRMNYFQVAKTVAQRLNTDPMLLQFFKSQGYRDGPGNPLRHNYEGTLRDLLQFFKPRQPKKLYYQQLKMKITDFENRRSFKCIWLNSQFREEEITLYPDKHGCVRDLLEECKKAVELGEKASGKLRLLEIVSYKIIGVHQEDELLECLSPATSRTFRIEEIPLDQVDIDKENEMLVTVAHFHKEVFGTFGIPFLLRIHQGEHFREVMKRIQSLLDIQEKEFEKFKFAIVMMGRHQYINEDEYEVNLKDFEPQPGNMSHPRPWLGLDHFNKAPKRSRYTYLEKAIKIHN
Outline: (§1)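 MCF7 cells treated with compound for 4 h. Mdm2, p53 and p21 levels were determined by immunoblotting.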

[4] = target: Ubiquitin carboxyl-terminal hydrolase 7 (Homo sapiens) (UniProt Q93009); test: Inhibition of USP7 in human MCF7 cells assessed as increase in p53 expression at 25 uM after 4 hrs by Western blot analysis; type: cell-based; outline: as §1
[5] = target: Ubiquitin carboxyl-terminal hydrolase 9X (Homo sapiens) (UniProt Q93008); test: Inhibition of USP9x in human K562 cells assessed as decrease in Bcr-Abl expression at 50 uM measured after 4 hrs in presence of proteasome inhibitor bortezomib by Western blot analysis; type: cell-based
Sequence of Ubiquitin carboxyl-terminal hydrolase 9X (Homo sapiens) (Q93008 whole entry): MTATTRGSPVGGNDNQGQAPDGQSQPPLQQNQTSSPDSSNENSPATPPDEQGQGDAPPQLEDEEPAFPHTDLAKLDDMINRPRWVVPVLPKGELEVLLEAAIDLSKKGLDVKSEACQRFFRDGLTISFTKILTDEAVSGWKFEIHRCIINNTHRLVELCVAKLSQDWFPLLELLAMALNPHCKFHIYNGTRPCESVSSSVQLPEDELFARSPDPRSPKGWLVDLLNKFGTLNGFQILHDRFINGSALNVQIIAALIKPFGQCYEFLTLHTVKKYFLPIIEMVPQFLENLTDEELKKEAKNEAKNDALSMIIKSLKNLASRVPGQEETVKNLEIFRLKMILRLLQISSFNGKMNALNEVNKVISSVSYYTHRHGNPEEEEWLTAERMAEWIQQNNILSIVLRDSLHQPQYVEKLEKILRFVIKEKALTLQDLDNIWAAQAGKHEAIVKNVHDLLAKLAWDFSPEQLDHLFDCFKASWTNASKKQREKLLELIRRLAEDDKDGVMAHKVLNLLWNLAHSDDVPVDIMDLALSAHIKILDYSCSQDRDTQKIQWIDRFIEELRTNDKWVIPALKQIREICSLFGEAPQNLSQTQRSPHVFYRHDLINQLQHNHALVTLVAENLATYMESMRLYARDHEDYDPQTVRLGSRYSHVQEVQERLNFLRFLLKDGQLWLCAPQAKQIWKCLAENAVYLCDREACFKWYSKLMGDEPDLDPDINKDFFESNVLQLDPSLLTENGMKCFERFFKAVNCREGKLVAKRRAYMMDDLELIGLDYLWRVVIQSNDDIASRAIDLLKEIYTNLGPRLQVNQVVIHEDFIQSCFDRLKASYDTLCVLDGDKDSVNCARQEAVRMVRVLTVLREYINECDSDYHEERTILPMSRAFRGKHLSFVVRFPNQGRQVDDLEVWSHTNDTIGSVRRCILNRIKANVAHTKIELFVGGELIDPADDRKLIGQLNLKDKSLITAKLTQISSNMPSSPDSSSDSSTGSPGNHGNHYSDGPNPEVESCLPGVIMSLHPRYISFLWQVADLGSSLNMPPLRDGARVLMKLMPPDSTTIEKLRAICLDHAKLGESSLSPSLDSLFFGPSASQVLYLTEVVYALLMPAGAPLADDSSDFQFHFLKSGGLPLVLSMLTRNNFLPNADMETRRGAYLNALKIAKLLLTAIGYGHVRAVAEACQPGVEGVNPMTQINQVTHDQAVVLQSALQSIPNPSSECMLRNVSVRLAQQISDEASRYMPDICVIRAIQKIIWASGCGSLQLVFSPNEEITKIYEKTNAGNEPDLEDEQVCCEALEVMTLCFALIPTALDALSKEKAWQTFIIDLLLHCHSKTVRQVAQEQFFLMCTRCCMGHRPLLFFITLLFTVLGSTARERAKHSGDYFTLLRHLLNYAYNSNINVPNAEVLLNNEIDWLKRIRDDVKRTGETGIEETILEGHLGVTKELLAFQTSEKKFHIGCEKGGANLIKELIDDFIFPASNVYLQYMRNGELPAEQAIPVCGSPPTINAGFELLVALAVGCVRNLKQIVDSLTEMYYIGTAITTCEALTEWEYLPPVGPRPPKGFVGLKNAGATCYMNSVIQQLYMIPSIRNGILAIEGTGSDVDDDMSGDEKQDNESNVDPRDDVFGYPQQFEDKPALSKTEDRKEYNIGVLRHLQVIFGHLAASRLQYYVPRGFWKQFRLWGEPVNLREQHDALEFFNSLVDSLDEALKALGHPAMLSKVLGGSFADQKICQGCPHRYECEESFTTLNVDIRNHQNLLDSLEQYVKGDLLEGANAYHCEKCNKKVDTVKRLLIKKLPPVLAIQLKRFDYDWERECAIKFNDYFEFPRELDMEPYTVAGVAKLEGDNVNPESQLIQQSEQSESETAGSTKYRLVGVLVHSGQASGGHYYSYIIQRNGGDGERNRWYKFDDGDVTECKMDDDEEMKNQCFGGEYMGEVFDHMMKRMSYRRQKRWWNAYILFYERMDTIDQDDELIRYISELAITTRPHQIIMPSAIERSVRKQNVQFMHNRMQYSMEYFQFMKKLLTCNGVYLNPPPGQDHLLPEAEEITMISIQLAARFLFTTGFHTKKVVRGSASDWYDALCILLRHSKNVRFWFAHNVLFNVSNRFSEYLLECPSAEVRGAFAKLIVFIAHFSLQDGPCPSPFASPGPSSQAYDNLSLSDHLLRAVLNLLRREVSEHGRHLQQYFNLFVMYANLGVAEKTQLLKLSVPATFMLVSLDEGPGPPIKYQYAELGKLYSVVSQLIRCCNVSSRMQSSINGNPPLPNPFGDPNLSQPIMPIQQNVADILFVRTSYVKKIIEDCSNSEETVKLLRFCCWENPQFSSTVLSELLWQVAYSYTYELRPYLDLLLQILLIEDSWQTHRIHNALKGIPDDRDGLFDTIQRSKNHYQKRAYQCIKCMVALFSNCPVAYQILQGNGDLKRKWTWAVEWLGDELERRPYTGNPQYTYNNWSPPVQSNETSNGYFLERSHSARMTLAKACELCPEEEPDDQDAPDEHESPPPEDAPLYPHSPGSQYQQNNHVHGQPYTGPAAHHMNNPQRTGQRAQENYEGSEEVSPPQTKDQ
Outline: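 K562 cells treated with 50 μM compound with or without bortezomib (6 μM) for 4 h. Lysates were sonicated in SDS, and Bcr-Abl was measured by anti-Abl immunoblot with quantitation.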

[6] = target: Ubiquitin carboxyl-terminal hydrolase isozyme L1 (Homo sapiens) (UniProt P09936); test: Inhibition of UCHL1 in HEK293T cell lysates at 25 uM using HA-tagged vinyl-sulfone as substrate preincubated for 19 to 60 mins followed by substrate addition and measured after 19 to 25 mins by Western blot analysis; type: subcellular; details: Lysate
Sequence of Ubiquitin carboxyl-terminal hydrolase isozyme L1 (Homo sapiens) (P09936 whole entry, looked up): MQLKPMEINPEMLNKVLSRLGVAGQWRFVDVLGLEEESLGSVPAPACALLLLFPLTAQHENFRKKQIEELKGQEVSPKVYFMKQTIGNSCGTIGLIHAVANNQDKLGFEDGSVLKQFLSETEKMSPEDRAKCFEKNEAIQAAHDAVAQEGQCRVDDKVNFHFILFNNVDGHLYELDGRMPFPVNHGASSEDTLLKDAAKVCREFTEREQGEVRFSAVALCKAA

MCF7 = test: Cytotoxicity against human MCF7 cells assessed as decrease in cell viability treated every 24 hrs measured after 72 hrs by alamar blue assay; type: functional, cell-based
Outline: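 MCF7 or B16/F10 cells dosed with compound every 24 h. Viable cells were quantified with Alamar Blue after 72 h.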

Ficin (Ficus carica) = test: Inhibition of fig ficin at 100 uM using Z-Arg-AMC as substrate preincubated for 30 mins followed by substrate addition by fluorescence assay
[7] = target: T2, Ubiquitin carboxyl-terminal hydrolase isozyme L3 (Homo sapiens) (UniProt P15374); test: Inhibition of UCHL3 in HEK293T cell lysates assessed as enzyme recovery at 250 uM using HA-tagged vinyl-sulfone as substrate […] followed by 10-fold dilution and subsequent substrate addition measured within 15 mins by Western blot analysis; type: subcellular; details: Lysate
T2 sequence (whole entry): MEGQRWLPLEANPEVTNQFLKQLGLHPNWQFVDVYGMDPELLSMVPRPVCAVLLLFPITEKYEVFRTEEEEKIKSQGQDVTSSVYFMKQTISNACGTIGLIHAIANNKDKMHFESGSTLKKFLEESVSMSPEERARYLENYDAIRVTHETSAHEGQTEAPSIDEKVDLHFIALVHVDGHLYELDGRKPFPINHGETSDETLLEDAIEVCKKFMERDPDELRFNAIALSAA

[8] = Inhibition of deubiquitinase in HEK293T cells expressing N-terminal HA-tagged ubiquitin assessed as stabilization of HMW-Ub proteins after 2 hrs by Western blot analysis; type: cell-based, Homo sapiens
[9] = target: Ubiquitin carboxyl-terminal hydrolase 7 (Homo sapiens) (UniProt Q93009); test: Inhibition of USP7 in human MCF7 cells assessed as accumulation of K48-Ub protein at 50 uM after 4 hrs by Western blot analysis; type: cell-based
Outline: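 MCF7 cells exposed to 50 μM compound for 4 h. K48-linked ubiquitin chains were detected by immunoblot.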

[10] = target: Ubiquitin carboxyl-terminal hydrolase 7 (Homo sapiens) (UniProt Q93009); test: Inhibition of USP7 in HEK293T cell lysates at 25 uM using HA-tagged vinyl-sulfone as substrate measured after 2 to 30 mins by Western blot analysis; type: subcellular; details: Lysate
Outline: (§2)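 HEK 293T lysate (1.5 mg/ml) given compound (25 μM) or DMSO at the same time as HA-Ub-VS (1.5 μM). Aliquots withdrawn over time were run on SDS-PAGE and immunoblotted for HA.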

[11] = target: Ubiquitin carboxyl-terminal hydrolase 9X (Homo sapiens) (UniProt Q93008); test: Inhibition of USP9x in HEK293T cell lysates at 25 uM using HA-tagged vinyl-sulfone as substrate measured after 2 to 30 mins by Western blot analysis; type: subcellular; details: Lysate; outline: as §2

NCc1ccc(OC(=O)Oc2ccc3ccccc3c2)cc1
inhibition [1]: inactive
inhibition [2]: Active
inhibition [3]: Active
Activity [4]: Active
inhibition [5]: Active
inhibition [6]: inactive
Activity (MCF7): Active
inhibition (Ficin (Ficus carica)): inactive
inhibition [7]: Active
EC50 [8]: 20 µM
inhibition [9]: Active
inhibition [10]: inactive
inhibition [11]: inactive

— ChEMBL document CHEMBL4371052, “Diarylcarbonates are a new class of deubiquitinating enzyme inhibitor” (Bioorg Med Chem Lett, 2019)
